Bioassay records (PubChem)
This is a sample that favours compounds with a hit; in the whole collection about 1.4% have one here.
DYRK1A inh: rat Dyrk1A kinase inhibitors, primary screen, biochemical, single point, plate reader | Dual specificity tyrosine-phosphorylation-regulated kinase 1A (Rattus norvegicus), Q63470 | ADP-Glo luminescence, NFATc1 peptide | inhibition, % at 12.5 µM | 310,000 compounds, 0.43% hits | AID 504441, 2011; in the data active means inhibition above about 50%;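 further: plate controls were vehicle with enzyme for no effect and no enzyme for full effect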
ARNT TACC3 PPI: disruptors of ARNT/TACC3 protein interaction, primary screen, biochemical, AlphaScreen, single concentration; AID 623870, 2012; inhibition, % at 9.99 µM; AlphaScreen His-ARNT PAS-B/GST-TACC3 binding, luminescence; TACC3 fragment carries E629A point mutation; Transforming acidic coiled-coil-containing protein 3 (Homo sapiens), Q9Y6A5; 390,000 compounds, 0.66% hits;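 active means mean inhibition of replicates at least 50% and at least half of replicates each reaching 50%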;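 further: 0% = complete ARNT plus TACC3 wells and 100% = ARNT alone without TACC3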
CAL PDZ FP-1: untagged CAL PDZ binding inhibitors, primary screen, biochemical, fluorescence polarization, HTS; Golgi-associated PDZ and coiled-coil motif-containing protein (Homo sapiens), Q9HD26; purified CAL PDZ, TMR-peptide fluorescence polarization, 1 h; inhibition, % at 24.9 µM; 300,000 compounds, 0.92% hits;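 active means mean inhibition of at least 30% with at least half of replicates also reaching 30%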;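 further: 0% = DMSO neutral control and 100% = excess unlabeled competitor peptide PRC23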
CAL PDZ FP-2: CAL PDZ peptide-binding inhibitors, primary screen, biochemical, fluorescence polarization, Cer-tagged CAL PDZ, HTS; Golgi-associated PDZ and coiled-coil motif-containing protein (Homo sapiens), Q9HD26; purified CAL PDZ, TMR-peptide fluorescence polarization, 1 h; inhibition, % at 20 µM; 330,000 compounds, 0.02% hits; AID 504414, 2011;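 active means highest replicate inhibition of at least 40%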;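 further: plate controls were DMSO neutral control wells for no effect and unlabeled competitor peptide control wells for full effect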
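Test system: purified CerCALP PDZ construct; Compound dosing: one concentration, 20 µM compound; Also added: TMR-labelled reporter peptide T*-PRC34 bound in PDZ groove; Read-out: inhibition from polarization loss; Controls: unlabelled peptide and DMSO controls; Signal: FP readout, S and P plane fluorescence; Incubation: 1 h at RT.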
* marks the source's active call; other numbers are inactive results; nt = no result shown.

SMILES	DYRK1A inh	ARNT TACC3 PPI	CAL PDZ FP-1	CAL PDZ FP-2
O=C(Nc1ccc2oc(-c3ccccc3Cl)nc2c1)c1ncn[nH]1	-3	50*	-7	-4
Cc1ccc(NC2=C(NCCO)C(=O)c3ccccc3C2=O)cc1	8	48*	-2	1
Cc1ccccc1/C=N/n1c(-c2ccccn2)n[nH]c1=S	nt	71*	-6	-1
CC(C)(C)N(Cc1nc(-c2ccccc2)no1)C(=O)c1ccc2c(c1)OCO2	1	-2	65*	-1
COc1ccc(S(=O)(=O)N(C)C[C@@H]2OCCCC[C@H](C)Oc3ccc(NC(=O)c4ccccc4)cc3C(=O)N([C@H](C)CO)C[C@H]2C)cc1	nt	21	nt	nt
C[C@@H]1CN([C@H](C)CO)C(=O)c2cccc(NC(=O)c3cnccn3)c2O[C@H]1CN(C)S(C)(=O)=O	nt	-5	nt	nt
Cn1c(SCC(N)=O)nnc1-c1ccc(S(=O)(=O)N2CCCC2)cc1	-11	3	42*	0
COCC(=O)Nc1ccc2c(c1)[C@@H]1C[C@H](CC(=O)NCc3ccncc3)O[C@@H](CO)[C@@H]1O2	nt	4	nt	nt
CCCNC(=O)N(C)C[C@H]1Oc2cc(C3=CCCC3)ccc2S(=O)(=O)N([C@@H](C)CO)C[C@H]1C	nt	2	nt	nt
Cc1[nH]c(=O)[nH]c(=O)c1/C=N/NC(=O)CCNC(=O)OC(C)(C)C	5	12	2	0
CCCNC(=O)Nc1ccc2c(c1)C(=O)N(C)C[C@H](OC)[C@@H](C)CN(CCC)[C@H](C)CO2	nt	5	nt	nt
CC(C)(C)CC(=O)NCCCN1CCOCC1	nt	-2	37*	4
Nc1[nH]c(N=NC(=O)c2ccccc2O)c2ccccc12	2	60*	-2	0
COCCNc1nc(=S)[nH]c2cc(OC)c(OC)cc12	-1	59*	-4	-1
O=C(Nc1ccccc1)c1ccc2snnc2c1	0	-7	78*	0
CC(=O)N(C)C[C@H]1Oc2ncc(-c3cccnc3)cc2C(=O)N([C@H](C)CO)C[C@@H]1C	nt	-7	nt	nt
C[C@H]1CCCCO[C@H](CN(C)C(=O)Nc2cccc3ccccc23)[C@@H](C)CN([C@@H](C)CO)C(=O)c2cc(NC(=O)Cc3ccccc3)ccc2O1	nt	-1	nt	nt
O=C(CN1CCN(c2ccccc2)CC1)Nc1ccccc1Cl	1	nt	0	-2
COc1cc(-c2cc(C(=O)Nc3nc4ccccc4s3)c3ccccc3n2)cc(OC)c1OC	1	-1	87*	-2
Cc1ccc(/C=N/NC(=O)CSc2nnc(-c3ccc(Cl)cc3)n2-c2ccc(Cl)cc2)o1	-4	16	0	-1
COc1ccc(Nc2nnc(-c3ccc(C(N)=O)cc3)c3ccccc23)cc1	-1	51*	nt	0
O=C(Cn1[nH]c(=O)c2ccccc2c1=O)OCC(=O)N1CCc2ccccc2C1	15	-4	nt	-2
COc1ccc(S(=O)(=O)N(C)C[C@H]2Oc3c(NC(=O)NC4CCCCC4)cccc3C(=O)N([C@@H](C)CO)C[C@H]2C)cc1	nt	5	nt	nt
C[C@H](CO)N1C[C@H](C)[C@@H](CN(C)Cc2ccc3c(c2)OCO3)Oc2ccc(NC(=O)Nc3ccccc3)cc2CC1=O	nt	5	nt	nt
CCC(C)CCN1C(Nc2ccccc2)=NC[C@@H]1CC(C)C (some centres not stated)	7	-4	-1	1
SMILES	DYRK1A inh	ARNT TACC3 PPI	CAL PDZ FP-1	CAL PDZ FP-2
Cc1[nH][nH]c(=O)c1C(c1ccc(-c2ccc(Cl)c(Cl)c2)o1)c1c(C)[nH][nH]c1=O	-2	61*	-4	-1
Cc1ccc(S(=O)(=O)Nc2cccc3c2O[C@@H](CN(C)S(=O)(=O)c2ccccc2)[C@@H](C)CN([C@@H](C)CO)C3=O)cc1	nt	-3	nt	nt
COc1cc(OC)cc(C(=O)Nc2nnc(-c3cccnc3)o2)c1	nt	62*	-3	-3
O=C(NC(=S)NNC(=O)c1ccccc1O)c1ccccc1	4	55*	0	1
COc1ccccc1-c1c(C)nn2c(N)c(-c3ccccc3)cnc12	3	11	69*	nt
CC(=O)c1sc(NC(=O)CCCc2nc3ccccc3c(=O)[nH]2)nc1-c1ccccc1	nt	4	52*	-1
COCC(=O)Nc1ccc2c(c1)C(=O)N(C)C[C@@H](OC)[C@H](C)CN(Cc1cc(-c3ccccc3)on1)[C@H](C)CO2	nt	1	nt	nt
C[C@H](CO)N1C[C@H](C)[C@H](CN(C)C(=O)Cc2ccccn2)Oc2ncc(-c3ccccc3)cc2C1=O	nt	-6	nt	nt
